# Screening data (PubChem)
# An excerpt weighted towards active compounds, which were near 2.2% of everything screened.
# FLuc inhib CS: counter-screen for luciferase assay inhibitors: firefly luciferase inhibition; P08659; ATPLite firefly luciferase biochemical luminescence, 10 min; inhibition, % at 10 µM; 200,000 tested, 1.5% active;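 active = inhibition above about 50% when tested at 10 µM, limit read from the data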
# Target sequence (P08659 whole entry, looked up): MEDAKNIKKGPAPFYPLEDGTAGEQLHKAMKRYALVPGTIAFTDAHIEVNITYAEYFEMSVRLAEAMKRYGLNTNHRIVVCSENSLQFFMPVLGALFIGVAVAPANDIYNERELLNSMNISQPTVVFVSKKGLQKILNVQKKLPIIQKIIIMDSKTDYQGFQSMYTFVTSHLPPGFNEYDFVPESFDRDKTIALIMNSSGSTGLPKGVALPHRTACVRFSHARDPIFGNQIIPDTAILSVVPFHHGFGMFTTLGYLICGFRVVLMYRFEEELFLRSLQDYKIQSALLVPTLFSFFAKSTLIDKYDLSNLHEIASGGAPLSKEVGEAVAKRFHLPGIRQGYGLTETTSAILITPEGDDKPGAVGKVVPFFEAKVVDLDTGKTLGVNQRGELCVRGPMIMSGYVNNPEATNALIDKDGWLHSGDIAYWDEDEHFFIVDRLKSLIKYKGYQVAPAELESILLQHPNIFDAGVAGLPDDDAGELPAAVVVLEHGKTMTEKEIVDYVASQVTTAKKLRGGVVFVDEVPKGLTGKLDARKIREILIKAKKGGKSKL
# PPC-1+TRAIL kill: PPC-1 cancer cell killing with TRAIL present; PPC-1 cells + TRAIL, ATPLite viability luminescence; cell killing (% activity), % at 4 µM or 5 µM; 220,000 tested, 0.41% active; AID 1443;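 active = cell killing above 50% in the first pass at 4 µM, then a duplicate retest at 5 µM averaging 50% or more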;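 also: plate controls were cells with TRAIL plus DMSO for no effect and medium-only wells lacking cells for full effect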
# C8 TRAIL sens: caspase-8 TRAIL sensitization; 360,000 tested, 1% active; NB7+C8 cells + TRAIL, ATPlite viability luminescence; AID 624354; inhibition (viability loss, TRAIL sensitization), % at 10 µM;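 active = compounds causing at least 50% loss of cell viability in the single-dose screen, relative to plate controls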
# NF-kB expr up: NF-kB expression increase, human neuronal cells; NF-kB reporter expression; stronger effect = higher value; fold change at 12.5 µM; 190,000 tested, 1.6% active; in the data active = fold change above about 3.3
# FLuc stim CS: affects firefly luciferase, flagging false hits in luciferase stimulation screens; P08659; ATPlite luciferase biochemical, luminescence, 10 min; 0 = ATP-free wells, 1 = DMSO control; activation factor at 10 µM; 200,000 tested, under 10 active;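 active = luciferase activation factor, scaled between plate controls, of at least 2 with compound at 10 µM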
#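 System: cell-free luciferase reagent; medium: PBS as buffer for the ATP substrate; doses: test compounds dosed from 2 mM stocks in 100% DMSO; incubation: 10 min, room temperature; measured by: luminescence from luciferase reaction; read-out: luciferase activation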
# APP 5'UTR act: APP 5'UTR luciferase reporter activation. SH-SY5Y APP 5'UTR luciferase reporter, luminescence; zero percent = DMSO vehicle wells. activation, % at 2 µM. 190,000 tested, 1% active. AID 1276;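 active = activation above a set limit, based on mean plus 3 SD of controls, cut at about 140% in these data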
# PPC1 cytotox: kills PPC-1 cells; shares compounds with PPC-1+TRAIL kill; PPC-1 viability, ATPlite luminescence, overnight; cytotoxicity, % at 5 µM; 1,200 tested, 50% active;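 active = reconfirmed compounds whose average cytotoxicity reaches 50% or more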;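 also: 0% = DMSO-treated cells and 100% = wells holding medium but no cells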
# The depositor's hits bear a star; · = no result shown.
SMILES,FLuc inhib CS,PPC-1+TRAIL kill,C8 TRAIL sens,NF-kB expr up,FLuc stim CS,APP 5'UTR act,others
OC[C@@H]1CN(Cc2ccc3c(c2)OCO3)C[C@H](n2cnc3c(N4CCCC4)ncnc32)O1,·,·,3,·,·,·,
CCCCc1ccc(NC(=O)c2cnccn2)cc1,76*,21,55*,5.8*,0.2,174*,
O=S1(=O)N[C@@H](Cc2ccccc2)COc2cccc(N3CCN(Cc4ccccc4F)CC3)c21,·,·,3,·,·,·,
Nc1cccc2c1C(=O)N(C(=O)c1ccco1)C2=O,·,-8,2,·,·,·,
Fc1ccc(-c2cn3ccccc3n2)cc1,·,·,28,·,·,·,
COc1ccc(-c2cn3ccccc3n2)cc1OC,77*,31,60*,2.3,0.2,104,
O=C1c2ccccc2C(c2nnnn2-c2ccc3c(c2)OCCO3)N1C1CC1 (stereo not given),·,·,-5,·,·,·,
Cc1c(C(=O)O)cnc2cc(-c3ccc(Cl)cc3)nn12,56*,4,34,2.2,0.4,0,
CC(C)c1cc(Cn2c3ccccc3c(=O)n2C(C)Cn2cc(CCCC#N)nn2)on1 (stereo not given),·,·,-5,·,·,·,
C[C@@H]1CN([C@@H](C)CO)C(=O)c2cc(N(C)C)ccc2O[C@@H](C)CCCCO[C@@H]1CN(C)Cc1ccc2c(c1)OCO2,·,·,11,·,·,·,
CC(C)(C)c1ccc(/C=N/NC(=O)c2ccccn2)cc1,93*,64*,76*,2.4,0.1,168*,PPC1 cytotox=61*
COc1ccc(-c2nsc(C(=O)N(c3ccc(F)cc3)C(C(=O)NC3CCCC3)c3ccc(OC)cc3)c2N)cc1 (stereo not given),-4,6,0,1.5,1,7,PPC1 cytotox=1
COC(=O)[C@@]12C[C@@H](CC(=O)N3CCN(C(=O)c4ccco4)CC3)C(=O)N(CCc3ccc(OC)c(OC)c3)C1=CCC(C)(C)C2,·,·,4,·,·,·,
O/N=C/c1cc(Br)cc(Br)c1OCc1ccccc1,-10,27,9,1.2,1.1,-4,
Cc1cnc(NC(=O)c2cc3ccccc3o2)s1,89*,51*,36,3.3,0.1,95,PPC1 cytotox=54*
CCOc1ccc(C(=O)Nc2cc(C)on2)cc1,74*,47,64*,3.6*,0.3,109,PPC1 cytotox=50*
CCOc1ccc(C(=O)Nc2ccccc2C(=O)O)cc1,93*,62*,75*,1.1,0.1,64,PPC1 cytotox=62*
CCCS(=O)(=O)NC(=O)C1(C)CCN(C(=O)c2nc(C)oc2C)C1 (stereo not given),·,·,-7,·,·,·,
c1ccc(CCNc2ncnc3c2cnn3-c2ccccc2)cc1,12,-2,8,6.5*,0.9,135,
COc1ccc(-c2cn3cc(C)ccc3n2)cc1OC,88*,75*,72*,5.7*,0.1,184*,PPC1 cytotox=73*
CCCNC(=O)c1cc2c(c(-c3cccc(-c4ccccc4F)c3)n1)[C@H](CCO)N(C(=O)CC1CC1)C2,·,·,8,·,·,·,
C=CCn1c(-c2ccc(OC)cc2)nc2nc3ccccc3nc21,6,-7,27,0.86,0.9,21,PPC1 cytotox=2
Cc1ccc(C(=O)N/C(=C\c2cn(C)c3ccccc23)C(=O)NCCCN2CCOCC2)cc1,·,·,6,·,·,·,
Cc1nc2cc(NC(=O)Nc3nccs3)ccc2n1C,81*,54*,66*,2.5,0.2,82,PPC1 cytotox=51*
COc1ccc(-c2nsc3c(N4CCCCC4)ncnc23)cc1,89*,79*,85*,0.66,0.1,98,PPC1 cytotox=78*
SMILES,FLuc inhib CS,PPC-1+TRAIL kill,C8 TRAIL sens,NF-kB expr up,FLuc stim CS,APP 5'UTR act,others
CC(=O)c1cccc(-c2ccnc3c2CC(C(=O)Nc2ccc(C(C)C)cc2)O3)c1 (stereo not given),·,·,11,·,·,·,
NS(=O)(=O)c1cccc(NC(=O)c2cc3ccccc3o2)c1,84*,35,63*,1.3,0.2,17,PPC1 cytotox=36
COC(=O)CC1N(S(=O)(=O)c2ccc(C)cc2)c2ccccc2C1(C(=O)OC)C(=O)OC (stereo not given),·,·,-18,·,·,·,
Cc1csc(N/N=C/c2ccccn2)n1,92*,39,73*,1.5,0.1,127,PPC1 cytotox=32
CCOC(=O)c1nn(-c2ccc3c(c2)CCN3C(C)=O)cc1O,61*,41,62*,1.6,0.4,125,PPC1 cytotox=46
O=C(Nc1ccc(NC(=O)C2CC2)cc1)c1ccco1,·,·,55*,·,·,·,
Cn1c(=NC(=O)c2ccco2)sc2ccccc21,86*,50*,59*,4.6*,0.1,156*,PPC1 cytotox=53*
O=C1CC(c2ccccc2)CC2=C1C1(CCCC1)N=C(Nc1nc3ccccc3o1)N2 (stereo not given),·,·,20,·,·,·,
Cc1cc(C)nc(NC(=O)Nc2ccc3c(c2)OCO3)c1,47,19,43,3,0.5,228*,
COc1ncc(-c2ccc(N3C(c4ccsc4)=Cc4ccc(F)cc4C3CC(C)=O)cc2)cn1 (stereo not given),·,·,1,·,·,·,
O=C1C(Cl)=C(NCCc2ccccc2)C(=O)c2ccccc21,·,·,8,·,·,·,
Cc1ccc(C(=O)NCCc2cccs2)cc1,89*,69*,78*,1.8,0.1,83,PPC1 cytotox=67*
O=C(Nc1ccc(N2CCOCC2)cc1)c1cnsn1,90*,73*,71*,0.58,0.1,24,PPC1 cytotox=71*
O=C(Nc1cccnc1)c1cc(-c2ccc(Cl)c(Cl)c2)on1,·,·,-4,·,·,·,
O=C(NCCNC(=O)c1ccc(-c2cc(Cl)ccc2Cl)o1)c1cnccn1,·,·,19,·,·,·,
O=C1NC[C@H](CCCCN2C[C@H](Cc3ccccc3)N(CCc3ccccc3)C(=O)C2=O)N(CCC2CCCCC2)C1=O,·,·,-3,·,·,·,
O=C(c1ccc2c3n(nc2c1)-c1ccccc1CO3)N1CCOCC1,·,45,51*,·,·,·,PPC1 cytotox=49
CCCC[C@@H]1CNC(=O)C(=O)N1CCc1cccc(F)c1,·,·,-4,·,·,·,
N/C(=N\OC(=O)c1ccccc1)c1ccccn1,96*,43,49,0.99,0,150*,PPC1 cytotox=52*
O=C(O)c1c2c(nc3ccccc13)/C(=C/c1ccc(O)cc1)CC2,96*,48,58*,0.93,0,36,PPC1 cytotox=49
COc1ccc(C(=O)O)c(OC)n1,·,43,-21,·,·,·,
Cn1c(=N)n(CC(=O)c2ccccc2)c2ccccc21,·,53*,81*,·,·,·,PPC1 cytotox=57*
Cc1cc(C)nc(Sc2nc(C)nc3c2oc2ccccc23)n1,-4,2,-9,7.4*,1,-6,
COc1ccccc1N1CC(C(=O)OC(C)C(=O)Nc2ccc(F)cc2)CC1=O (stereo not given),·,·,6,·,·,·,
O=C(NC(=S)Nc1nc2c(s1)CCCC2)c1ccccc1,63*,23,71*,1.6,0.4,191*,
O=C1/C(=C\c2ccc(O)c(O)c2)SC(=S)N1Cc1ccccc1,·,·,46,·,·,·,
C/C(=N\NC(=O)c1ccn(C)n1)c1cccc(NC(=O)c2ccc(C)s2)c1,73*,46,58*,1,0.3,13,
C[C@H](NC(=O)[C@@H]1CCCN1C(=O)[C@@H]1CCCN1C(=O)c1cccc(Cl)c1)c1ccccc1,·,·,7,·,·,·,
O=C(NC1CCN(S(=O)(=O)c2cccc([N+](=O)[O-])c2)CC1)C1CCCCC1,·,·,-1,·,·,·,
CCCC(=O)N(Cc1cc(=O)[nH]c2ccccc12)c1ccc(C)cc1C,·,·,-16,·,·,·,
